iPSC survival up: increases survival of single human iPS cells | hiPSC single-cell survival, ATPlite luminescence; 100% = ROCK inhibitor wells, 0% = DMSO | survival enhancement, % at 20 µM | hit rate 0.044% among 360,000 | AID 602274; in the data active means survival enhancement above about 18%;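 further: cells exposed to compounds for 16 hours before the ATP read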
ABCB6 inh MLPCN: inhibitors of human ABC transporter ABCB6 | K562-ABCB6 porphyrin accumulation, flow cytometry, 1 h; hits give low values | hit rate 0.19% among 360,000 | Q9NP58 | AID 602162 | fluorescence ratio to DMSO, % at 10 µM;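 active means fluorescence ratio to DMSO below 75%, the collection mean minus 3 SD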;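 further: signal is porphyrin accumulated inside mitochondria; lower ratio means ABCB6 inhibition with less porphyrin fluorescence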
Target sequence (Q9NP58 whole entry, looked up): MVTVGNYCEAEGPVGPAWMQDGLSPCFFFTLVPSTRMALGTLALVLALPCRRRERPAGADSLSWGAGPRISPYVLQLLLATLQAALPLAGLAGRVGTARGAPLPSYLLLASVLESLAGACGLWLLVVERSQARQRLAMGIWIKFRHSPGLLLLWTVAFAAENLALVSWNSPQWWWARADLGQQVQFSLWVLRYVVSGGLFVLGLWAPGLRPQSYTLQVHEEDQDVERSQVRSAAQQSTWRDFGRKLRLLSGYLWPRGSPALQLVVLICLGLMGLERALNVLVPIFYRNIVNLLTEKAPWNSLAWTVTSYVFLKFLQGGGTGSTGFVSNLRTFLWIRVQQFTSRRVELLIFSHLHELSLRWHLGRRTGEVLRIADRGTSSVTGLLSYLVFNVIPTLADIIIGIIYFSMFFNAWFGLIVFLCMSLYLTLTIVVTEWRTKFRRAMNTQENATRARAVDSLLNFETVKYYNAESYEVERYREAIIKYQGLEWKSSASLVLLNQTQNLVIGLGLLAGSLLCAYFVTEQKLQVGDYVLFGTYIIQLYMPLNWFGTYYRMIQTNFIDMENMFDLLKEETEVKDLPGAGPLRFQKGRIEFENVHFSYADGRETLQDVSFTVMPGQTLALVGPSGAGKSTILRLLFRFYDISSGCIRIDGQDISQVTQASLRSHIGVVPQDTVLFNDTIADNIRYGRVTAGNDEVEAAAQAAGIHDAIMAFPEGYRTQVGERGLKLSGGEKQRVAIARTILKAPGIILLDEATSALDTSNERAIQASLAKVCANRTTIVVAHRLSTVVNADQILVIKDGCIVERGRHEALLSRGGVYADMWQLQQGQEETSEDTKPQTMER
Exocytosis inh: blocks lytic granule exocytosis; TALL-104 LAMP-1 surface exposure, flow cytometry; cells stimulated with thapsigargin and PMA; inhibition, % at 10 µM; hit rate 0.66% among 360,000; AID 651702;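 active means inhibition above about 55%, limit read from the data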
MC4R antagonist: blocks human MC4R cAMP signaling; hit rate 0.48% among 360,000; inhibition, % at 6.5 µM; P32245; MC4R-expressing cells, MTII-stimulated cAMP, LANCE TR-FRET;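 active means inhibition above its plate's cutoff, the mean of tested wells on that plate plus 3 SD, cut at about 29% in these data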
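System: U2OS cells stably expressing human melanocortin 4 receptor (MC4R). Reagent: Melanotan II challenge after compound preincubation. Doses: 6.5 µM. Times: 30-min compound, 1-h challenge, 1-h detection, room temperature. Measured by: TR-FRET with Eu-cAMP and labeled anti-cAMP, 671 nm. Replicates: singlicate.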
TbMetRS inhib: blocks T. brucei methionyl-tRNA synthetase activity; AID 624268; inhibition, % at 11.9 µM; hit rate 0.4% among 360,000; purified T. brucei MetRS, ATP depletion, Kinase-Glo luminescence;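 active means inhibition above a per-plate cutoff of the control wells' mean inhibition plus 3 SD, cut at about 5.5% in these data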
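Test system – parasite MetRS enzyme · Reagent – substrates ATP, L-methionine and bulk Escherichia coli tRNA · Doses – 11.9 µM compound single dose, 0.9% DMSO · Times – 15 min enzyme-compound preincubation, 2 h reaction, 10 min detection, 25 °C · Signal – Kinase-Glo luminescence, ATP depletion format · Controls – DMSO-only wells as low control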
MC4R barr agon: human MC4R agonism via beta-arrestin | P32245 | U2OS MC4R beta-arrestin complementation, luminescence; percent of melanotan II response, DMSO zero | activation, % at 8.9 µM | hit rate 0.98% among 360,000 | AID 540308;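 active means activation above a per-plate cutoff, the mean activation of sample wells on that plate plus 3 SD, cut at about 8% in these data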
MC4R barr ag: human MC4R beta-arrestin agonism confirmation; U2OS MC4R beta-arrestin recruitment, luminescence; scaled DMSO 0%, Melanotan II 100%; activation, % at 8.9 µM; AID 602192; shares compounds with MC4R barr agon; hit rate 31% among 2,400;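 active means mean activation across replicates above the hit cutoff set in the earlier primary screen, cut at about 8% in these data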
MOR DOR agonist: OPRM1-OPRD1 heterodimer agonism counter-screen; shares compounds with MC4R barr agon; U2OS PathHunter beta-arrestin, beta-gal luminescence; percent of deltorphin B response, DMSO zero; activation, % at 9.2 µM; hit rate 5.8% among 2,400; AID 602194;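 active means mean activation across replicates exceeds the hit threshold derived in the earlier primary screen, cut at about 18% in these data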
Of the large screens only hits and unclear results are named; the others gave an inactive call (follow-up assays come after a bar, where shown). In the library only some 2.6% were active in any assay of this set; here they are far more common.

O=C(Nc1nc(-c2ccc(F)c(F)c2)cs1)Nc1ccc(F)cc1F	MC4R barr agon 10 | MC4R barr ag inactive | MOR DOR agonist inactive
CCOc1ccccc1C(=O)NCCc1cnc[nH]1	none
O=C(O)Cc1ccc(NS(=O)(=O)c2ccc3c(c2)OCCO3)cc1	none
Cc1ccc([N+](=O)[O-])cc1NC(=S)NC(=O)c1c(Cl)cnn1C	MC4R barr agon 18 | MC4R barr ag inactive | MOR DOR agonist inactive
COc1ccc(OCc2nn3c(-c4cccc(OC)c4)nnc3s2)cc1	MC4R barr agon 11 | MC4R barr ag inactive | MOR DOR agonist inactive
CCOC(=O)Cc1ccc(Nc2nc(NCc3cccs3)nc3ccsc23)cc1	MC4R barr agon 15 | MC4R barr ag inactive | MOR DOR agonist inactive
CCN1/C(=C/c2ccc3cc(C)cc(C)c3[n+]2CC)Sc2cc(C)ccc21	Exocytosis inh 77, MC4R barr agon 45 | MC4R barr ag 87 | MOR DOR agonist inactive
O=C(CCN1C(=O)c2ccccc2C1=O)Nc1ccc(-c2cn3ccsc3n2)cc1	MC4R barr agon 13 | MC4R barr ag inactive | MOR DOR agonist inactive
COc1ccc(CC(=O)OCc2cc3cccc(C)c3[nH]c2=O)cc1	MC4R barr agon 21 | MC4R barr ag inactive | MOR DOR agonist inactive
OC(c1ccccc1)c1nc(-c2cc(F)cc(F)c2)cs1 (stereo unspecified)	none
O=C(Nc1cccc([N+](=O)[O-])c1)c1ccc(-c2ccccc2)cc1	MC4R barr agon 39.4 | MC4R barr ag inactive | MOR DOR agonist 24.6
CC(Nc1nc2ncn(Cc3ccccc3)c2c(=O)[nH]1)C(=O)O (stereo unspecified)	none (no result: ABCB6 inh MLPCN)
CN(C)CCCN(C(=O)c1nc2ccccc2s1)c1nc2ccc(F)cc2s1	none
Cc1noc(C)c1COc1ccccc1C(=O)NC(C)c1ccc(F)cc1 (stereo unspecified)	none
COc1ccc(/C=C2/SC(=S)N(CCCC(=O)Nc3ccc(O)cc3)C2=O)cc1	MC4R barr agon 12 | MC4R barr ag inactive | MOR DOR agonist inactive
CC(C)(C)C(=O)Nc1cc(NC(=O)C(C)(C)C)cc(C(=O)Nc2c[nH]c(=O)[nH]c2=O)c1	none
CCCCCc1c2c(cc(O)c1C(=O)O)OC(=O)c1c(cc(OC)cc1C(=O)CCCC)O2	MC4R barr agon 11 | MC4R barr ag inactive | MOR DOR agonist inactive
N#C/C(=C/c1ccco1)c1nc2ccccc2s1	Exocytosis inh inconclusive, MC4R barr agon 9.6 | MC4R barr ag inactive | MOR DOR agonist inactive
CCOc1nc(Nc2ccc([N+](=O)[O-])cc2)nc(NC(C)(C)C)n1	none
CCc1ccc(NC(=O)COc2ccc(/C=C(/C#N)c3nc4ccccc4[nH]3)cc2OC)cc1	MC4R barr agon 69 | MC4R barr ag 17 | MOR DOR agonist 23
Nc1nc(SCC(=O)Nc2ncc(C(F)(F)F)cc2Cl)n[nH]1	none
CC(=O)c1cccc(-c2cnc3c(NC=O)cc(-c4ccccc4)cn23)c1	MC4R barr agon 9.6 | MC4R barr ag 13 | MOR DOR agonist inactive
O=C(CSc1nnc(COc2ccccc2)o1)N1CCN(c2ccccc2)CC1	none
O=C(/C=C/c1ccc(Br)cc1)N1CCN(c2cccc(C(F)(F)F)c2)CC1	MC4R barr agon 14 | MC4R barr ag inactive | MOR DOR agonist inactive
COc1cccc(/C=N/NC(=O)c2ccc3nc[nH]c3c2)c1O	none
O=C(COC(=O)Cc1cccc(C(F)(F)F)c1)NC1CC1	none
Cc1ccc(C(=O)Nc2ccc(N3CCN(C(=O)c4cccs4)CC3)cc2)c(Cl)c1	none
Cc1ccc(-n2nnnc2SCC(=O)Nc2nc(-c3ccc(F)cc3)cs2)cc1C	MC4R barr agon 24 | MC4R barr ag 13 | MOR DOR agonist inactive
O=C(NC1(C(=O)NC2CCCCC2)CCCCC1)c1ccc2c(c1)OCO2	none
Cc1cc(C)cc(-n2nnnc2SCC(=O)Nc2nc(-c3ccc(Cl)cc3)cs2)c1	MC4R barr agon 27 | MC4R barr ag inactive | MOR DOR agonist inactive
COc1cc(CNCCN2CCOCC2)ccc1OCc1ccc(Cl)cc1	none
CCCCNC(=S)N(C)/N=C/c1ccc(OCC(=O)Nc2c(C)cc(C)cc2C)c(OC)c1	MC4R barr agon 14 | MC4R barr ag 11 | MOR DOR agonist inactive
Cc1ccc(C(=O)NC(=S)Nc2ccc(NC(=O)c3cccs3)cc2)cc1[N+](=O)[O-]	MC4R barr agon 29 | MC4R barr ag inactive | MOR DOR agonist inactive
Cc1sc2ncn(CC(=O)N3CCC(C(N)=O)CC3)c(=O)c2c1S(=O)(=O)N1CC(C)CC(C)C1 (stereo unspecified)	none
O=C(Nc1cc(Cl)ccn1)C1(c2ccccc2)CC1(Cl)Cl (stereo unspecified)	MC4R barr agon 11 | MC4R barr ag inactive | MOR DOR agonist inactive
COc1ccc(-c2noc(CCCC(=O)NC3CCCCC3)n2)cc1	none
Cc1ccc2nsnc2c1NC(=O)c1sc2ccccc2c1Cl	MC4R barr agon 13 | MC4R barr ag inactive | MOR DOR agonist inactive
CCOC(=O)c1c(CSc2ccccc2)oc2cc(Br)c(O)c(CN(C)C)c12	none
O=C1N[C@@H](Cc2ccccc2)COC(=O)[C@H](Cc2ccc(F)cc2)C/C=C\C[C@H]1CC(=O)N(CCO)Cc1ccccc1	none
Cc1cc(C)cc(NC(=O)C(=O)NCC2CCCN2S(=O)(=O)c2cccs2)c1 (stereo unspecified)	none
Cc1ccc[n+](CC(=O)Nc2cc(C(F)(F)F)ccc2Cl)c1	none
CCCCCN(CCCCC)C(=O)C(CCC(=O)O)NC(=O)c1ccc(Cl)c(Cl)c1 (stereo unspecified)	none
Cc1nc(-c2c(-c3ccc(O)cc3O)noc2C(F)(F)F)cs1	none
CC(/C=N/NC(=O)c1cccs1)=C\c1ccccc1	MC4R barr agon 16 | MC4R barr ag inactive | MOR DOR agonist inactive
COc1ccc(/C=C2/SC(=S)N(Cc3ccccc3)C2=O)cc1O	MC4R barr agon 12 | MC4R barr ag inactive | MOR DOR agonist inactive
O=C(CNC(=S)NC(=O)c1ccc(Cl)cc1)c1ccccc1	MC4R barr agon 12 | MC4R barr ag inactive | MOR DOR agonist inactive
O=C(CN1CCN(c2ccccc2)CC1)NC(=O)NCc1ccccc1	MC4R barr agon 14 | MC4R barr ag inactive | MOR DOR agonist inactive
CN(Cc1ccccc1)CC(O)CN(C)Cc1ccccc1	none
